Compound activity as filed in PubChem.
Granule exo inh: blocks lytic granule exocytosis; AID 651702; TALL-104 LAMP-1 surface exposure, flow cytometry; cells stimulated with thapsigargin and PMA; inhibition, % at 10 µM; 360,000 tested, 0.66% active;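 active = inhibition above about 55%, limit read from the data; inconclusive = no clear call, values can overlap the other calls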
iPSC survival up: enhancers of human iPSC single-cell survival; 360,000 tested, 0.044% active; survival enhancement, % at 20 µM; hiPSC single-cell survival, ATPlite luminescence; 100% = ROCK inhibitor wells, 0% = DMSO; in the data active = survival enhancement above about 18%;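 also: cells exposed to compounds for 16 hours before the ATP read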
Apaf1 inhib: human Apaf-1 inhibition | reconstituted apoptosome caspase-3 activity, DEVD-Rh110 fluorescence | inhibition, % at 20 µM | O14727 | 330,000 tested, 0.71% active; active = inhibition of at least 40% at 20 µM;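 also: plate controls were DMSO wells for no effect and DEVD-CHO caspase inhibitor wells for full effect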
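Material: reconstituted apoptosome with Apaf-1, cytochrome c, caspase-9, procaspase-3, dATP. Technique: Rh110 fluorescence intensity. Buffer or medium: pH 7.5 Hepes buffer with CHAPS, BSA, DTT. Times: 30 min plus 50 min, RT.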
MPTP inh: blocks calcium-induced mitochondrial swelling; isolated mouse mitochondria, Ca2+ swelling absorbance, 30 min; inhibition, % at 10 µM; 360,000 tested, 1.4% active;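 active = inhibition of 50% or more, scaled per plate between neutral and stimulator controls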;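 also: 0% = DMSO wells given calcium and 100% = 1 mM EGTA wells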
beta cell repl: MIN6 beta-cell proliferation induction | MIN6 cells proliferation, ATPlite luminescence, 48 h; cells starved in 0.2% serum; 100% = growth in 10% serum | 330,000 tested, 0.29% active | proliferation, % at 10 µM | AID 2380;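 active = compounds whose signal lies at least 3.5 SD above the mean of all wells on their plate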;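 also: 0% = DMSO-treated cells in low-serum medium and 100% = 10% serum control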
UBC13 inh: blocks human UBC13 polyubiquitin chain formation | TR-FRET | inhibition, % at 20 µM | 330,000 tested, 0.47% active | AID 485273; in the data active = inhibition above about 45%, passing the limit was not always enough; inconclusive = no clear call, values can overlap the other calls
Target sequence (P61088 whole entry, looked up): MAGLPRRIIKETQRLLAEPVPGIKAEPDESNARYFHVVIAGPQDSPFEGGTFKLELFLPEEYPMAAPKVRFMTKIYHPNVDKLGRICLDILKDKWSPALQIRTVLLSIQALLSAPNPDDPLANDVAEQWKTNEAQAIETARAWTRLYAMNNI
Casp3 UBC13 ctr: counter-screen for UBC13 inhibitors: human caspase-3 inhibition | shares compounds with UBC13 inh | inhibition, % at 20 µM | 1,400 tested, 4% active | Recombinant caspase-3, Caspase-Glo 3/7 luminescence, 60 min | AID 488856;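 active = mean inhibition across replicates above about 26%, limit read from the data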;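 also: plate controls were DMSO with caspase-3 for no effect and DMSO wells lacking enzyme for full effect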
Target sequence (P42574 whole entry, looked up): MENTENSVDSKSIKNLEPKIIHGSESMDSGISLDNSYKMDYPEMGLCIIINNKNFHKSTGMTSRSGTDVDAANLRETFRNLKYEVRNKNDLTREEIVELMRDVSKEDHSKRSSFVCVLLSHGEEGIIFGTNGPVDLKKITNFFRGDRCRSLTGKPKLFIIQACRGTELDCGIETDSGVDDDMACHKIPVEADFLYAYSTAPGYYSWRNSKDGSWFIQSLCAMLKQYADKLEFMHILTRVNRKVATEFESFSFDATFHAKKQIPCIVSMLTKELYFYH
UBC13 confirm: confirmation of human UBC13 polyubiquitin inhibitors; shares compounds with UBC13 inh; 1,400 tested, 68% active; inhibition, % at 10 µM; UBC13 polyubiquitination, TR-FRET, biochemical; in the data active = inhibition above about 45%; inconclusive = no clear call, values can overlap the other calls
Starred values were filed as active, the others as inactive; ? = inconclusive; . = no result shown. An excerpt weighted towards active compounds, which were near 3% of everything screened.

SMILES | Granule exo inh | iPSC survival up | Apaf1 inhib | MPTP inh | beta cell repl | UBC13 inh | Casp3 UBC13 ctr | UBC13 confirm
C=C(C)CNC(=S)N=Nc1c(O)[nH]c2ccc([N+](=O)[O-])cc12 | 0 | 0 | -11 | 6 | -6 | 49* | 1 | 47*
CCOC(=O)C1=C(COC(=O)c2cc(OC)c(OC)c(OC)c2)NC(=O)NC1C (configuration not stated) | -9 | 0 | 4 | 0 | 1 | 62* | 1 | 84*
CCC(C(=O)OCC(=O)N1CCN(c2ccc(OC)cc2)CC1)c1ccccc1 (configuration not stated) | -1 | 2 | 4 | -1 | -2 | 5 | . | .
O=S(=O)(N=C1C=CC(=NS(=O)(=O)c2ccccc2)c2ccccc21)c1ccccc1 | 24 | -3 | . | 0 | . | . | . | .
Cn1c(=O)c2c(ncn2CCOC(=O)C(C)(C)Oc2ccc(Cl)cc2)n(C)c1=O | 7 | 0 | . | -1 | . | . | . | .
NS(=O)(=O)c1ccc(NC(=O)N2c3ccccc3Sc3ccccc32)cc1 | 1 | . | -4 | . | -1 | 46* | 1 | -2
Cc1ccnc(NCc2c(O)ccc3ccccc23)c1 | -3 | 1 | 10 | 2 | -2 | 54* | -1 | 76*
CCOc1ccccc1-c1nc(C(N)=O)c2[nH]c(=O)n(-c3ccc(F)cc3)c2n1 | 14 | 0 | 7 | 0 | 0 | 65* | 3 | 8
Cc1cc(NC(=O)Nc2cccc(Cl)c2)n(-c2ccccn2)n1 | -8 | 0 | 18 | 43 | 0 | 9 | . | .
COC(=O)c1cccc(NC(=O)Cc2coc3cc(OC)ccc23)c1 | 5 | -2 | -14 | 2 | 0 | 48* | -3 | 53*
COCCCn1c(SC(C)C(=O)NC2CC2)nc2ccccc2c1=O (configuration not stated) | -4 | 0 | -1 | 1 | -3 | -3 | . | .
Cn1nc(N)c2c(-c3ccccc3)c(C#N)c(N)nc21 | -1 | -4 | -5 | -5 | 0 | 59* | 1 | 59*
Cc1cnc(C(=O)OCc2cc(=O)n3c(C)cccc3n2)cn1 | 0 | 6 | -4 | 0 | 1 | -2 | . | .
C[C@H](CO)N1C[C@H](C)[C@@H](CN(C)S(=O)(=O)c2ccccc2)Oc2c(NC(=O)Nc3ccc(C(F)(F)F)cc3)cccc2C1=O | -1 | -2 | 14 | -1 | -5 | 52* | -2 | 37
CN(C)CCCNC(=O)c1ccc(-c2cc(O)c3ncccc3c2)cc1 | -2 | 5 | -5 | -1 | -4 | 112* | 2 | 118*
CCN(C(=O)c1ccc2c(c1)OCO2)C12CC3CC(CC(C3)C1)C2 | 1 | 0 | 14 | 0 | -1 | 4 | . | .
CC1=C(C(=O)N(C)C)CC(CC(=O)NC2CCCC2)C(=O)N1CCC1=CCCCC1 (configuration not stated) | -1 | 4 | . | -1 | . | . | . | .
Cc1ccc(NC(=O)c2ccc(NCCN)c([N+](=O)[O-])c2)cc1Cl | -1 | -1 | 1 | 15 | -3 | 67* | -2 | 83*
C/C(Cl)=C/Cn1c(SCC(C)C)nc2c1c(=O)[nH]c(=O)n2C | -2 | 5 | 10 | 1 | 3 | -10 | . | .
COC(=O)[C@@]1(C)[C@H]2C(=O)N(Cc3ccccc3)C(=O)[C@H]2[C@H]2CN=C(SCC(=O)c3ccccc3)N21 | 6 | 2 | 5 | 5 | . | . | . | .
O=C(c1[nH]c(C(F)(F)F)nc1-c1ccccc1)N1CCN(C/C=C/c2ccccc2)CC1 | 2 | -1 | . | 0 | . | . | . | .
CSc1nsc(N/N=C/c2ccc3c(c2)OCO3)c1C#N | 17 | -3 | -3 | 1 | -2 | -18 | . | .
CCN(CC)CCNC(=O)c1c(C)n(-c2ccccc2)c2cc(Br)c(OC)cc12 | 10 | -4 | 32 | 0 | -6 | 52* | -5 | 79*
O=C(O)CSc1cc(NS(=O)(=O)c2ccc(Cl)cc2)c2ccccc2c1O | -5 | 3 | . | 2 | . | . | . | .
CSCCNC(=O)C1(C)CCN1C(=O)c1ccc(C(C)(C)C)cc1 (configuration not stated) | -4 | 0 | . | 1 | . | . | . | .
SMILES | Granule exo inh | iPSC survival up | Apaf1 inhib | MPTP inh | beta cell repl | UBC13 inh | Casp3 UBC13 ctr | UBC13 confirm
COC(=O)/C(=C\c1ccc(O)cc1)c1nc2ccccc2[nH]1 | -4 | -1 | 6 | 0 | -2 | -9 | . | .
CC(=O)Nc1ccc2c(c1)Cc1c(F)cccc1-2 | -2 | -2 | . | -2 | . | . | . | .
Cc1nc2ccccc2c(=O)n1-c1ccc(NS(=O)(=O)c2ccc(F)cc2)cc1 | 2 | 0 | 3 | -3 | 2 | -1 | . | .
CCC(C)[C@H](NC(=O)NCc1ccc(F)cc1)C(=O)O (some centres not stated) | 0 | 0 | -8 | 1 | -2 | -6 | . | .
CCCOc1ccc(C(=O)NNC(=S)NC(C)=O)cc1 | 2 | -1 | 13 | -4 | -4 | 75* | 2 | 95*
Cc1ccccc1C(=O)NCC(=O)NNC(=S)NC(=O)c1ccccc1C | -1 | -1 | -2 | 0 | 0 | 87* | 4 | 78*
CN(C)CCCN(C(=O)/C=C/c1cccs1)c1nc2ccc(F)cc2s1 | 10 | 0 | -14 | 2 | -6 | 2 | . | .
CCOc1ccc(/C=N/NC(=O)C(O)c2ccccc2)c(O)c1 (configuration not stated) | -3 | 0 | -1 | 2 | -3 | -1 | . | .
CCC(=O)NC(=S)NNC(=O)c1ccc(OC)cc1 | -2 | -1 | -7 | 0 | 2 | 81* | -2 | 86*
COc1ccc2sc(-c3ccccc3OC)c(C#Cc3cncn3C)c2c1 | 7 | -2 | 22 | 2 | -5 | 51* | 0 | 38
O=C(CSc1nc2ccsc2c(=O)n1Cc1ccccc1)NCc1ccco1 | 1 | -1 | 3 | 1 | 3 | 50* | 0 | 68*
C#CCOCCOCCOCCNc1nc(N2CCN(C(=O)[C@H]([C@@H](C)CC)n3cc(CCCCN)nn3)CC2)nc(N2CCN(C(=O)[C@H](CCCCN)n3cc(CC(C)O)nn3)CC2)n1 (some centres not stated) | 5 | -1 | 17 | -1 | -3 | 20 | . | .
O=C(NCCN1C(=O)S/C(=C\c2ccc(Cl)cc2)C1=O)c1ccc(F)c(S(=O)(=O)N2CCOCC2)c1 | 1 | 1 | 10 | 1 | 0 | -5 | . | .
CCOC(=O)N1CCc2c(sc(NC(=O)CN(CC)CC)c2C#N)C1 | 4 | -1 | -14 | 2 | -2 | 78* | -2 | 95*
COc1cc2c3c(c1)c(N=NC(N)=S)c(O)n3C(C)(C)C=C2C | -3 | 0 | 4 | 3 | -2 | 80* | 3 | 84*
Cc1c2cnccc2c(C)c2c1oc1ccccc12 | 10 | -1 | . | 0 | . | . | . | .
COc1cc(OC)c(OC)cc1CNC(=O)c1cc(=O)[nH]c2ccccc12 | -12 | 0 | 2 | 1 | 1 | 2 | . | .
